Assay results as given in ChEMBL document CHEMBL1138477, “8-(4-Methoxyphenyl)pyrazolo[1,5-a]-1,3,5-triazines: selective and centrally active corticotropin-releasing factor receptor-1 (CRF1) antagonists” (J Med Chem, 2009).
Active and inactive are the calls of the source.

What was measured:
[1] = target: T1, Corticotropin-releasing factor receptor 1 (Rattus norvegicus, UniProt P35353); assay: Displacement of [125I]Tyr0-ovine CRF from CRF1 receptor in rat cortical membrane by gamma counting; type: cell membranes
T1 sequence (P35353 whole entry): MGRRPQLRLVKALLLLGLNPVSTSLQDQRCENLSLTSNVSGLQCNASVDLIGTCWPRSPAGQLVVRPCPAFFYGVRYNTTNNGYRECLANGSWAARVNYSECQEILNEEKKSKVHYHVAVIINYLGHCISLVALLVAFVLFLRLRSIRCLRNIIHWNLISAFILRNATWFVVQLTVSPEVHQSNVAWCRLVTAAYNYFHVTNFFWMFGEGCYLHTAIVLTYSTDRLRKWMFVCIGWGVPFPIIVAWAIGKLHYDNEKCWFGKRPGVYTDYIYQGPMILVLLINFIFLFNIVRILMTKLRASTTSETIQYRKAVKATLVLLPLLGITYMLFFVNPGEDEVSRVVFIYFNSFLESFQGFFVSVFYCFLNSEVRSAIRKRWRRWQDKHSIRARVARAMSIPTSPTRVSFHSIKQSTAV
Summary of the method: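 Inhibition of 125I-Tyr0-ovine-CRF binding to rat cortical membranes measured across dilutions of test drug; IC50 derived by iterative curve fitting.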

Rattus norvegicus [2] = assay: Toxicity in Sprague-Dawley rat assessed as total distance traveled at 30 mg/kg, po after 1 hr by open-field locomotor activity test; type: organism-based; design: dose 30 mg/kg, route oral; conditions: in vivo
Summary of the method: (§1)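 Male Sprague-Dawley rats received a single oral gavage dose of 30 mg/kg (free base weight) in 0.5% methocel–Tween-80 (99:1) or vehicle alone. Behaviour was assessed 1 h postdose, as time on the rotorod in seconds for the rotorod test and total distance travelled in cm for open-field locomotor activity. Values are mean ± SEM, n = 8 per group.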

Rattus norvegicus [3] = assay: Toxicity in Sprague-Dawley rat assessed as time spent on rotarod at 30 mg/kg, po after 1 hr by rotarod test; type: organism-based; design: dose 30 mg/kg, route oral; conditions: in vivo; summary of the method: as §1
Canis familiaris [4] = assay: Ex vivo displacement of [125I]Tyr0-ovine CRF from CRF1 receptor in dog at 5 mg/kg, po measured in plasma after 2 hrs; type: functional; conditions: Canis lupus familiaris
Summary of the method: (§2)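 Beagle dogs given 5 mg/kg po (free base), in Labrafil or Tween-80/0.5% methylcellulose 1:99; plasma drawn 2 and 10 h postdose, diluted 10-fold in binding buffer, and tested for inhibition of 125I-Tyr0-ovine-CRF binding to rat receptors; mean ± SD, n = 3.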

Canis familiaris [5] = assay: Ex vivo displacement of [125I]Tyr0-ovine CRF from CRF1 receptor in dog at 5 mg/kg, po measured in plasma after 10 hrs; type: functional; conditions: Canis lupus familiaris; summary of the method: as §2
Rattus norvegicus [6] = assay: Anxiolytic-like activity in Sprague-Dawley rat assessed as increase in time spent in open arms at 18 mg/kg, po measured after 1 hr by elevated plus maze test; type: functional, organism-based; design: dose 18 mg/kg
Summary of the method: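 Group-housed male Sprague-Dawley rats (180-300 g) dosed po in 0.25% Methocel 1 h before elevated plus maze; arm entry defined as all four paws in arm; percent time in open arms scored; test doses 1.0, 3.0, 10, 30 mg/kg; positive control at 18 mg/kg; n = 13-15/dose; mean ± SEM, ANOVA then Fisher's LSD.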

Rattus norvegicus [7] = assay: Anxiolytic-like activity in Sprague-Dawley rat assessed as decrease in latency to exit dark chamber at 10 mg/kg, po measured after 1 hr by defensive withdrawal test relative to control; type: functional; design: scale not given: the % may be the effect or the level left
Summary of the method: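 Male Sprague-Dawley rats (180-300 g), individually housed; open field with cylindrical dark chamber; oral dosing in 0.25% Methocel 1 h before a 15 min session scored blind via video; latency to place all four paws in open field recorded, maximum 900 s; test doses 1.0, 3.0, 10, 30 mg/kg; positive control at 10 mg/kg; n = 12/dose; Kruskal-Wallis then Mann-Whitney U.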

[8] = target: T2, Corticotropin-releasing factor receptor 1 (Homo sapiens, UniProt P34998); assay: Binding affinity to CRF1 receptor in human IMR32 cells; type: cell-based, IMR-32
T2 sequence (P34998 whole entry): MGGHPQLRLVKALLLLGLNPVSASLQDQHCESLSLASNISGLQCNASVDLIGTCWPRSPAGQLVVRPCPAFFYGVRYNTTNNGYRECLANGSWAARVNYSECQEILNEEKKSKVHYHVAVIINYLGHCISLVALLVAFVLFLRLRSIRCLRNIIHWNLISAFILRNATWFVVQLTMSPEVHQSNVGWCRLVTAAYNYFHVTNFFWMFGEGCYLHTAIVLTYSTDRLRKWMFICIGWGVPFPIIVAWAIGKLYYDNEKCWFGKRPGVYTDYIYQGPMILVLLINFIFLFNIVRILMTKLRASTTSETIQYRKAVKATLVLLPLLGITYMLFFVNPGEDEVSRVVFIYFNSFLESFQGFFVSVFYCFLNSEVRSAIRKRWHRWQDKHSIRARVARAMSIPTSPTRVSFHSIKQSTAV

[9] = target: T1, Corticotropin-releasing factor receptor 1; assay: Antagonist activity at CRF1 receptor in rat brain homogenates assessed as inhibition of CRF-stimulted cAMP production; type: functional, tissue-based
Summary of the method: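 Rat cortical homogenate (0.8 mg original wet weight tissue) incubated 10 min at 37 °C in 100 mM Tris-HCl pH 7.4, 10 mM MgCl2, 0.4 mM EGTA, 0.1% BSA, 1 mM IBMX, creatine phosphate/phosphocreatine kinase, 100 nM ovine-CRF; started with 1 mM ATP/[32P]ATP; [32P]cAMP separated on Dowex and alumina columns, [3H]cAMP recovery marker; n = 3.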

Compound | IC50 [1] | further results
COc1ccc(-c2c(C)nn3c(N4CCCC4)nc(C)nc23)c(C)c1 | 80.7 nM | –
CCOCC(COCC)Nc1nc(C)nc2c(-c3ccc(OC)cc3C)c(C)nn12 | 19.3 nM | –
COCCN(CCOC)c1nc(C)nc2c(-c3cc(F)c(OC)cc3Cl)c(C)nn12 | 1.18 nM | –
CCCN(CCC)c1nc(C)nc2c(-c3ccc(OC)cc3C)c(C)nn12 | 2.58 nM | –
CCC(CC)Nc1nc(C)nc2c(-c3cc(OC)c(OC)cc3Br)c(C)nn12 | 6.08 nM | –
COCCN(CC1CC1)c1nc(C)nc2c(-c3c(C)cc(OC)cc3OC)c(C)nn12 | 1.8 nM | –
COCCN(CCOC)c1nc(C)nc2c(-c3ccc(OC)cc3)c(C)nn12 | 11.5 nM | –
CNC1=Nc2ccc(Cl)cc2C(c2ccccc2)=[N+]([O-])C1 [CHLORDIAZEPOXIDE] | – | Activity (Rattus norvegicus [2]): 2249 cm; Time (Rattus norvegicus [3]): 121 s
CCC1CCCCN1c1nc(C)nc2c(-c3c(C)cc(OC)cc3OC)c(C)nn12 (centres undefined) | 3.26 nM | –
CC[C@H](C)Nc1nc(C)nc2c(-c3c(C)cc(OC)cc3OC)c(C)nn12 | 2.9 nM | inhibition in vivo at 5 mg/kg (Canis familiaris [4]): 72%; inhibition in vivo at 5 mg/kg (Canis familiaris [5]): 74%
CCC(CC)Nc1nc(C)nc2c(-c3cc(F)c(OC)cc3C)c(C)nn12 | 1.9 nM | inhibition in vivo at 5 mg/kg (Canis familiaris [4]): 81%; inhibition in vivo at 5 mg/kg (Canis familiaris [5]): 25%
COCCN(CCOC)c1nc(C)nc2c(-c3cc(OC)c(OC)cc3Br)c(C)nn12 | 4.99 nM | –
COCCN(CCOC)c1nc(C)nc2c(-c3cc(OC)c(OC)cc3C)c(C)nn12 | 13.7 nM | –
CCCCN(CC)c1nc(C)nc2c(-c3c(C)cc(OC)cc3OC)c(C)nn12 | 1.72 nM | –
CCCN(C)c1nc(C)nc2c(-c3c(C)cc(OC)cc3OC)c(C)nn12 | 6.48 nM | –
COCCN(CCOC)c1nc(C)nc2c(-c3c(C)cc(OC)cc3C)c(C)nn12 | 2.74 nM | –
COc1ccc(-c2c(C)nn3c(N(CCC#N)C4CC4)nc(C)nc23)c(C)c1 | 1.88 nM | –
CCC(CC)Nc1nc(C)nc2c(-c3c(C)cc(OC)cc3OC)c(C)nn12 | 5 nM | inhibition in vivo at 5 mg/kg (Canis familiaris [4]): 80%; inhibition in vivo at 5 mg/kg (Canis familiaris [5]): 56%
CCN(CC)c1nc(C)nc2c(-c3cc(OC)c(OC)cc3Br)c(C)nn12 | 4.06 nM | –
CCC(CC)Nc1nc(C)nc2c(-c3ccc(OC)cc3)c(C)nn12 | 3.8 nM | –
CCN(CC)c1nc(C)nc2c(-c3ccc(OC)cc3C)c(C)nn12 | 6.08 nM | –

Compound | IC50 [1] | further results
CCCC(C)Nc1nc(C)nc2c(-c3c(C)cc(OC)cc3OC)c(C)nn12 (centres undefined) | 2.14 nM | –
COCC(COC)Nc1nc(C)nc2c(-c3ccc(OC)cc3C)c(C)nn12 | 9.7 nM | –
C=CCN(C)c1nc(C)nc2c(-c3c(C)cc(OC)cc3OC)c(C)nn12 | 4.92 nM | –
CCCN(CC1CC1)c1nc(C)nc2c(-c3ccc(OC)cc3C)c(C)nn12 | 1.96 nM | –
CCCCN(CC)c1nc(C)nc2c(-c3ccc(OC)cc3C)c(C)nn12 | 2.3 nM | –
COc1cc(C)c(-c2c(C)nn3c(NC4CCC4)nc(C)nc23)c(OC)c1 | 17.4 nM | inhibition in vivo at 5 mg/kg (Canis familiaris [4]): 52%; inhibition in vivo at 5 mg/kg (Canis familiaris [5]): 46%
CCCCN(CC)c1nc(C)nc2c(-c3c(C)cc(OC)cc3C)c(C)nn12 | 4.22 nM | –
CCN(CCOC)c1nc(C)nc2c(-c3c(C)cc(OC)cc3OC)c(C)nn12 | 1.78 nM | inhibition in vivo at 5 mg/kg (Canis familiaris [4]): 86%; inhibition in vivo at 5 mg/kg (Canis familiaris [5]): 54%
COc1ccc(-c2c(C)nn3c(NC4CCC4)nc(C)nc23)c(C)c1 | 24.6 nM | –
C=CCN(CC=C)c1nc(C)nc2c(-c3c(C)cc(OC)cc3OC)c(C)nn12 | 1 nM | –
CCN(CCC#N)c1nc(C)nc2c(-c3c(C)cc(OC)cc3OC)c(C)nn12 | 2.48 nM | –
COCC(COC)Nc1nc(C)nc2c(-c3ccc(Cl)cc3Cl)c(C)nn12 | 4.2 nM | Activity (Rattus norvegicus [6]): Active; Activity (Rattus norvegicus [7]): 52%
CCN(CC)c1nc(C)nc2c(-c3cc(F)c(OC)cc3Cl)c(C)nn12 | 1.64 nM | –
CCN(CC)c1nc(C)nc2c(-c3ccc(OC)c(C)c3C)c(C)nn12 | 38.6 nM | –
COCCN(CCOC)c1nc(C)nc2c(-c3cc(OC)c(OC)cc3Cl)c(C)nn12 | 8 nM | –
CCC(CC)Nc1nc(C)nc2c(-c3ccc(OC)c(C)c3C)c(C)nn12 | 11.3 nM | –
COCCN(CCOC)c1nc(C)nc2c(-c3c(C)cc(OC)cc3OC)c(C)nn12 | 7.96 nM | –
H-DLTFHLLREMLEMAKAEQEAEQAALNRLLLEEA-NH2 | 1.24 nM | IC50 [8]: 2 nM; IC50 [9]: 264 nM
CCCN(CCC)c1nc(C)nc2c(-c3c(C)cc(OC)cc3OC)c(C)nn12 | 3.72 nM | –
CCCN(CCC#N)c1nc(C)nc2c(-c3ccc(OC)cc3C)c(C)nn12 | 2.16 nM | –
CCN(CC)c1nc(C)nc2c(-c3c(C)cc(OC)cc3OC)c(C)nn12 | 1.2 nM | inhibition in vivo at 5 mg/kg (Canis familiaris [4]): 56%; inhibition in vivo at 5 mg/kg (Canis familiaris [5]): 30%
